{"source": "ChEMBL document CHEMBL1144149", "about": "“DNA polymerase beta inhibitors from Tetracera boiviniana” (J Nat Prod, 1999)", "key": {"[1]": {"assay": "Cytotoxicity against mouse P388D1 cells at 10 uM after 6 hrs by trypan blue exclusion assay", "type": "functional", "summary_of_the_method": "(§1)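 P-388D1 suspension cells were grown in DMEM (4500 mg glucose/L) with 10% donor horse serum and antibiotics at 37 °C in 5% CO2. Cells at ca. 5 × 10^5 cells/mL were stabilized for 1 h, then exposed to compound alone or together with 75 nM bleomycin (blenoxane) for 6 h. Final DMSO was 0.25%. Viability was read by trypan blue exclusion as % of control.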"}, "[2]": {"biological_target": "DNA polymerase beta (Rattus norvegicus) (UniProt P06766)", "conditions": "10 ug/mL"}, "[3]": {"biological_target": "DNA polymerase beta (Rattus norvegicus) (UniProt P06766)", "conditions": "50 ug/mL"}, "P388D1": {"tested_on": "P388D1", "assay": "Potentiation of 75 nM bleomycin induced cytotoxicity in mouse P388D1 cells at 10 uM assessed as cell viability after 6 hrs by trypan blue exclusion assay", "type": "functional", "summary_of_the_method": "as §1"}}, "data": [{"smiles": "C=C(C)[C@@H]1CC[C@]2(C(=O)O)CC[C@]3(C)[C@H](CC[C@@H]4[C@@]5(C)CC[C@H](O)C(C)(C)[C@@H]5CC[C@]43C)[C@@H]12", "note": "[BETULINIC ACID]", "values": [{"measurement": "Activity", "setting": "[1]", "result": 99, "unit": "%"}, {"measurement": "inhibition", "setting": "[2]", "result": 63, "unit": "%"}, {"measurement": "inhibition", "setting": "[3]", "result": 96, "unit": "%"}, {"measurement": "Activity", "setting": "P388D1", "result": 70, "unit": "%"}]}]}
